Bioassay records (PubChem)
Most compounds without a hit are left out; they make up all but 2.3% or so of the library.
NadD inh: NadD (S. aureus) enzyme inhibition | 360,000 compounds, 0.78% hits | inhibition, % at 20 µM | purified NadD enzyme, colorimetric absorbance read-out | AID 602399; in the data active = inhibition above about 26%
Scp1 inh: blocks human Scp-1 phosphatase activity | Recombinant Scp1, phosphopeptide, malachite green phosphate absorbance | 340,000 compounds, 0.88% hits | inhibition, % at 20 µM | Q9GZU7;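 active = inhibition above about 50% at 20 µM, limit read from the data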;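 note: plate controls were DMSO wells with enzyme for no effect and wells lacking enzyme for full effect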
Target sequence (Q9GZU7 76-261 limits assumed): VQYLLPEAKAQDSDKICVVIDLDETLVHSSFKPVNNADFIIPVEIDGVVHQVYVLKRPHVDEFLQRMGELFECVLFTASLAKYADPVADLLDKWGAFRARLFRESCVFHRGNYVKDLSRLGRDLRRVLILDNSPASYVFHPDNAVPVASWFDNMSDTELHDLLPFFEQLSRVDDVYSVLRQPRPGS
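System: truncated SCP-1 phosphatase (76-261aa); medium: Tris acetate buffer pH 5.5 with MgCl2 and Tween-20; incubation: 45 min room-temperature reaction, 5 min colour, 30 min stabiliser; compound: single 20 µM dose, 1% DMSO; reagent: Phosphorylated 17-residue peptide substrate; read-out: % inhibition at 20 µM; technique: colorimetric free-phosphate detection, absorbance 630 nm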
LMPTP inh: LMPTP (human) inhibition; P24666; recombinant LMPTP-A, OMFP fluorogenic substrate, fluorescence intensity; inhibition, % at 20 µM; 360,000 compounds, 0.22% hits; AID 651560;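 active = compounds that cut the enzyme signal by at least half of the control window in the single-dose screen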;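 note: plate controls were DMSO wells with enzyme plus substrate for no effect and substrate without enzyme for full effect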
Target sequence (P24666 whole entry, looked up): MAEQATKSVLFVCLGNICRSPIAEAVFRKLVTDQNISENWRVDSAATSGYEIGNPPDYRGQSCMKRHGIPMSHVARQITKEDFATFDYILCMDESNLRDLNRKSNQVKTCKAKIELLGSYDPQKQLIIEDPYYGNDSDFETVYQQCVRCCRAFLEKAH
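Test system: LMPTP-A phosphatase enzyme; input: 0.625 nM LMPTP-A final; reagent: OMFP substrate, 400 µM final; compound dosing: 20 µM single dose, 3% DMSO; incubation: 50 min dark incubation at room temperature; measured by: endpoint fluorescence intensity from OMFP dephosphorylation; measure: % inhibition relative to no-enzyme and uninhibited control wells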
DNMT1 inh: DNMT1 (human) enzyme inhibition; P26358; DNMT1 molecular beacon, Hinp1I cleavage, fluorescence; inhibition (reported as % activation of signal), % at 10 µM; 360,000 compounds, 0.83% hits; AID 588458; in the data active = inhibition above about 50%
STEP block: inhibitors of human striatal-enriched phosphatase STEP | recombinant STEP, OMFP fluorogenic substrate, fluorescence | inhibition, % at 20 µM | P54829 | 360,000 compounds, 0.25% hits;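 active = inhibition at 20 µM, scaled per plate between control wells, above about 37%, limit read from the data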;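 note: 0% = DMSO with enzyme and substrate and 100% = substrate only without enzyme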
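medium = Bis-Tris buffer pH 6.0, 2.5 mM DTT, 0.005% Tween 20 | test system = STEP (striatal-enriched tyrosine phosphatase) enzyme, cell-free | measure = normalized % inhibition | compound dosing = 20 µM, 1% DMSO | also added = 25 µM OMFP | schedule = reaction 20 min, ambient temperature | measured by = fluorescence read at 480 nm ex / 540 nm em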
SUMO1-SIM PPI: modulators of human SUMO1-mediated protein-protein interactions; P63165; SUMO1 binding to a labelled peptide, TR-FRET, 1 h; inhibition, % at 20 µM; 360,000 compounds, 0.33% hits; AID 602429; in the data active = inhibition above about 37%
Target sequence (P63165 whole entry, looked up): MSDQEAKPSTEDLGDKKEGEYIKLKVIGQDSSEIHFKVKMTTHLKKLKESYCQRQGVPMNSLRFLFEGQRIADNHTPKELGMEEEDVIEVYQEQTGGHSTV
The depositor's hits bear a star; . = no result shown.

SMILES	NadD inh	Scp1 inh	LMPTP inh	DNMT1 inh	STEP block	SUMO1-SIM PPI
C#CCOCCOCCOCCNc1nc(N2CCN(C(=O)C(Cc3cc4ccccc4[nH]3)n3cc(C(N)C(C)CC)nn3)CC2)nc(N2CCN(C(=O)C(Cc3cc4ccccc4[nH]3)n3cc(C(N)C(C)CC)nn3)CC2)n1 (centres undefined)	41.6*	32.6	2.0	-30.5	-1.4	-49.1
CC(=O)Nc1ccc(S(=O)(=O)N2CCN(c3nc(NC4CCCC4)c4ccccc4n3)CC2)cc1	11.8	7.1	63.0*	-10.0	3.3	-1.0
COC(=O)[C@H]1C[C@@]2(O)CN(S(=O)(=O)c3ccc(C)cc3)C[C@@]2(OC(=O)NC2CC2)C[C@H]1C(=O)OC	-1.1	.	-1.6	1.7	-2.7	3.4
Cc1cc2cc(CNC(=S)Nc3ccc(OC(F)F)cc3)ccc2[nH]1	-1.1	-5.8	0.8	-31.9	-0.4	5.6
O=C(O)CCCN1C(=O)/C(=C/c2ccc(-c3nc4ccccc4s3)o2)SC1=S	11.0	58.9*	8.9	103.6*	61.6*	33.8
O=C(NCc1cccnc1)C1CCC(CNS(=O)(=O)c2cccc3nsnc23)CC1 (centres undefined)	-1.1	-10.7	0.1	-0.4	-1.9	-19.7
CN(c1ncc(C(F)(F)F)cc1Cl)N1C(=O)c2cccc([N+](=O)[O-])c2C1=O	4.2	-5.4	1.9	-2.5	4.7	-2.0
CN1CCN(Cc2cc(=O)oc3cc4c(cc23)CCC4)CC1	-7.5	-8.5	-2.0	4.7	-2.2	-1.8
O=C(NCCc1nc2ccccc2[nH]1)c1ccco1	-7.3	-2.2	-0.8	-1.3	1.5	3.7
Cc1ccccc1N1CCN(C2=NC(=O)/C(=C/c3cn[nH]c3-c3ccccc3)S2)CC1	40.5*	1.7	2.3	31.2	2.8	-5.0
COC(=O)c1ccccc1COc1cccn2c(N(C)Cc3cccs3)c(C)nc12	7.2	.	7.5	-11.5	0.6	3.4
CCOC(=O)C1=C(C)N(CCCCCC(=O)O)C(=O)NC1c1cccc([N+](=O)[O-])c1 (centres undefined)	-1.6	-5.9	-1.0	92.2*	1.4	-3.8
Cc1cc(/C=C2\SC(=S)NC2=O)c(C)n1-c1ccc(O)cc1	28.9	-11.7	2.3	2.3	-5.6	-1.5
CCCN(c1ccc(OCC)cc1)S(=O)(=O)c1ccc2c(c1)NC(=O)CO2	-3.7	-3.8	1.2	1.0	0.2	3.0
CC(Nc1nc(N2CCNCC2)nc2ccccc12)c1ccccc1 (centres undefined)	10.6	5.4	85.0*	-12.1	7.0	-0.1
CCn1c(CSc2nc3ccccc3s2)nnc1SCC(=O)c1ccc(O)c(O)c1	18.4	59.2*	49.9	8.1	0.9	12.9
CC1Cc2nc(SCC(=O)N3CCCCC3)n(C)c(=O)c2S1 (centres undefined)	3.1	.	-1.7	-0.2	3.1	2.8
C#CCOCCOCCOCCNc1nc(N2CCN(C(=O)CCCCCCCCCCNC(=O)[C@H]([C@@H](C)CC)n3cc(CCCCN=C(N)N)nn3)CC2)nc(N2CCN(C(=O)CCCCCCCCCCNC(=O)[C@@H]([C@H](C)O)n3cc(C)nn3)CC2)n1	39.8*	35.1	9.4	-107.7	6.1	86.0*
Fc1ccccc1-c1nc(NCCCN2CCOCC2)c2ccccc2n1	4.0	-2.6	50.6*	1.3	-3.9	0.2
CCOC(=O)[C@]12CCC=C1N(Cc1ccco1)C(=O)[C@H](CC(=O)NCc1ccc(C)o1)C2	8.5	.	-1.6	.	.	5.7
COc1ccc2ccccc2c1/C=N/NC(=O)c1nnn(-c2nonc2N)c1CN(C)C	0.9	-3.1	-0.5	4.3	2.6	3.7
CCc1ccc(S(=O)(=O)/N=C2/C=C(Sc3ncn[nH]3)C(=O)c3ccccc32)cc1	70.6*	5.3	9.0	73.0*	18.2	94.4*
Cc1nn(C)c(C)c1NS(=O)(=O)c1ccccc1Cl	-0.9	5.8	1.7	1.3	1.7	1.8
COc1ccc(N=Nc2ccc(O)c3ncccc23)cc1	40.3*	-6.8	7.4	71.0*	2.0	51.1*
CCc1ccc(NC(=O)C2CCN(S(=O)(=O)c3c(C)noc3C)CC2)cc1	-1.7	-10.3	1.5	1.2	-0.8	0.4
COc1cc2c(-c3ccccc3)c(C)oc2cc1/C=N/NC(N)=S	4.1	-14.8	0.3	16.7	-1.9	6.3
O=C1/C(=C/c2ccccc2)SC(=S)N1CC(=O)N1CCCCC1c1cccnc1 (centres undefined)	44.7*	5.8	4.0	-2.2	1.8	-26.1
CCc1nc2c(c(=O)c3ccccc3n2C)c(=O)n1C1CCCCCC1	0.9	4.4	2.8	1.2	3.1	5.5
CC(C)C[C@@H](CN1CCCC1CN1C(=S)NC[C@@H]1Cc1ccccc1)N1C[C@H](Cc2ccccc2)N(CCc2ccccc2)C1=S (some centres undefined)	20.2	.	1.4	.	.	2.2
